Test results published in the RNAGym collection of RNA variant scans (doi:10.1126/science.aae0568).
This sample holds only a part of the variants without activity.

B1: tRNA (parent)
chain: GUUCCGUUGGCGUAAUGGUAACGCGUCUCCCUCCUAAGGAGAAGACUGCGGGUUCGAGUCCCGUACGGAACG

Variants of: B1
Experiment: yeast fitness relative to wild type (ratio to wild type); higher = fitter; tRNA-Arg(CCU), competitive growth, 37 C, YPD
In short: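 Variants of the tRNA-Arg(CCU) gene were chemically synthesised with a 3% per-site mutation rate across 69 sites and placed at the native genomic locus in Saccharomyces cerevisiae. Six parallel replicates of the pooled strains were competed in YPD at 37°C for 24 hours, and gene amplicons from the start and end populations were read by 100-nucleotide paired-end sequencing. Darwinian fitness relative to wild type was derived from changes in genotype frequencies. Genotypes required ≥ 100 starting reads, and estimates < 0.5 were set to 0.5.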

| Variant | yeast fitness |
| --- | --- |
| C4G G23C G56C | ≤ 0.5 |
| C4G G23C G67C | ≤ 0.5 |
| C4G G25A | 0.894 |
| C4G G25A C60G C62G | 0.57 |
| C4G G25A U54G | ≤ 0.5 |
| C4G G25C C30G | 0.622 |
| C4G G38A C55U | ≤ 0.5 |
| C4G G38A C66U | ≤ 0.5 |
| C4G G38C G63A G68C A69G | ≤ 0.5 |
| C4G G39A A65C | ≤ 0.5 |
| C4G G39A A65U | 0.576 |
| C4G G39A U53A | ≤ 0.5 |
| C4G G41A C66U | 0.525 |
| C4G G41C | 0.834 |
| C4G G41C C46A | 0.709 |
| C4G G44A | 0.726 |
| C4G G44A A45C | ≤ 0.5 |
| C4G G44C | 0.826 |
| C4G G44C U47A | 0.592 |
| C4G G48A C49U G50A G51C U64A A70C | ≤ 0.5 |
| C4G G48C | 0.822 |
| C4G G48C G51C A57U G68C | 0.55 |
| C4G G48C G67C | 0.542 |
| C4G G50A C55U | ≤ 0.5 |

| Variant | yeast fitness |
| --- | --- |
| C4G G50C C55G C62G | ≤ 0.5 |
| C4G G50C C61U | 0.52 |
| C4G G51C | 0.647 |
| C4G G52C A57C G63C | ≤ 0.5 |
| C4G G56C | 0.699 |
| C4G G58A | 1.05 |
| C4G G58A G67U A69C | 0.542 |
| C4G G58A U64A | ≤ 0.5 |
| C4G G58C | 1.1 |
| C4G G63C | 0.622 |
| C4G G67A A69C | ≤ 0.5 |
| C4G G67A A70G | 0.665 |
| C4G U7A C22U C66A | ≤ 0.5 |
| C4G U7A C31G U59A | ≤ 0.5 |
| C4G U7A G9A C11U C30G C62A | 0.628 |
| C4G U7A G9A C11U C55U | ≤ 0.5 |
| C4G U7A G9C G17C G48A | ≤ 0.5 |
| C4G U7A G10C A20C | ≤ 0.5 |
| C4G U7A G10C A20C C46G | ≤ 0.5 |
| C4G U7A G10C A20C G67U | 0.527 |
| C4G U7A U19C A20C U53C | ≤ 0.5 |
| C4G U7A U26A A40C A42G G58C | ≤ 0.5 |
| C4G U7A U26A A40C A42G G58C G68A | ≤ 0.5 |
| C4G U7A U59A | 0.621 |

| Variant | yeast fitness |
| --- | --- |
| C4G U7C A14C C30U A40U C49U | ≤ 0.5 |
| C4G U7C C11U C22U U35G C61A | ≤ 0.5 |
| C4G U7C C22U U35G C61A | ≤ 0.5 |
| C4G U7C C24U A65G | 0.857 |
| C4G U7C C27A A43U U59G | ≤ 0.5 |
| C4G U7C G41A A42C G50C A70G | ≤ 0.5 |
| C4G U7C U13G | 0.537 |
| C4G U7G | 0.642 |
| C4G U7G A21C | ≤ 0.5 |
| C4G U7G A65G | 0.622 |
| C4G U7G C31U A65U | ≤ 0.5 |
| C4G U7G C34A | ≤ 0.5 |
| C4G U7G C60A C62U G68C | ≤ 0.5 |
| C4G U7G G9A A20G C22A G41A A69C | ≤ 0.5 |
| C4G U7G G10C C24U C29A A45U C46G U47A G50A U64G | ≤ 0.5 |
| C4G U7G G10C G38C C49G A69C | ≤ 0.5 |
| C4G U7G G12C | ≤ 0.5 |
| C4G U7G G12C A20U | ≤ 0.5 |
| C4G U7G G12C A20U C34A G41C A45C U47A C55A | ≤ 0.5 |
| C4G U7G G12C A20U C49U U54A C55U A70C | ≤ 0.5 |
| C4G U7G G12C A20U U28G | ≤ 0.5 |
| C4G U7G G12C A20U U32A | ≤ 0.5 |
| C4G U7G U13G A20U C31A C34G A42C | ≤ 0.5 |
| C4G U7G U59G G63C | ≤ 0.5 |

| Variant | yeast fitness |
| --- | --- |
| C4G U8A C11G A42U U64C G68C | ≤ 0.5 |
| C4G U8A C22U C46G G63A | ≤ 0.5 |
| C4G U8A G12A | 0.6 |
| C4G U8A G12A A14G G48A A69C | ≤ 0.5 |
| C4G U8A G12A A42G G44A U64C | ≤ 0.5 |
| C4G U8A G12A A57G | ≤ 0.5 |
| C4G U8A G12A C22U G48A A69C | 0.522 |
| C4G U8A G12A G48A A69C A70U | 0.561 |
| C4G U8A G12A U35G | ≤ 0.5 |
| C4G U8A G18C U32A U47C | 0.574 |
| C4G U8A G18C U32A U47C U54C | ≤ 0.5 |
| C4G U8C A15C C31A A36U A37C C60A A65G A69G | ≤ 0.5 |
| C4G U8C A15G G23A C34G G67A | ≤ 0.5 |
| C4G U8C A21G | 0.605 |
| C4G U8C C11G C46U | ≤ 0.5 |
| C4G U8C C24G A42C C61G | ≤ 0.5 |
| C4G U8C C24G A42C G67A | 0.558 |
| C4G U8C C49A | ≤ 0.5 |
| C4G U8C G17A C27G A36U C62G | 0.607 |
| C4G U8C G25A A42U A70U | ≤ 0.5 |
| C4G U8C U16A A21C C24G A37U C49U C55U | ≤ 0.5 |
| C4G U8C U16A A21C C24G A37U C55U | ≤ 0.5 |
| C4G U8C U28G C49A C62G | ≤ 0.5 |
| C4G U8C U47A | ≤ 0.5 |

| Variant | yeast fitness |
| --- | --- |
| C4G U8G A21C | ≤ 0.5 |
| C4G U8G C27G G48C | ≤ 0.5 |
| C4G U8G C60A U64A C66U | 0.711 |
| C4G U8G G9A C11U C34G C61A | ≤ 0.5 |
| C4G U8G G18C C49U G58A G67A | ≤ 0.5 |
| C4G U13A A21C U35A A65C | ≤ 0.5 |
| C4G U13A A43G C46G | ≤ 0.5 |
| C4G U13A U54C | 0.548 |
| C4G U13C A15G G48A C61A | 0.672 |
| C4G U13C A40U A42C C66U | ≤ 0.5 |
| C4G U13C A45U G56C | ≤ 0.5 |
| C4G U13C A70G | 0.618 |
| C4G U13C C60G A65U | ≤ 0.5 |
| C4G U13C G23U G48C G50A | ≤ 0.5 |
| C4G U13C G39C | ≤ 0.5 |
| C4G U16C A45G | 0.597 |
| C4G U16C A70C | 0.709 |
| C4G U16C C27G A40G G48A A57C | 0.572 |
| C4G U16C C27G A40G G48A A57C C62U | 0.537 |
| C4G U16C C27G A40G G48A C55A A57C | ≤ 0.5 |
| C4G U16C C29G A36U C60G | ≤ 0.5 |
| C4G U16C C31U | 0.554 |
| C4G U16C C31U A36G | ≤ 0.5 |
| C4G U16C C31U A70C | ≤ 0.5 |

| Variant | yeast fitness |
| --- | --- |
| C4G U16C C31U G51A | 0.533 |
| C4G U16C G44A G48A G50C | 0.511 |
| C4G U16C G44A G48A G50C A57U | ≤ 0.5 |
| C4G U16C U19C U32A C46U G63C | ≤ 0.5 |
| C4G U16C U32A C46U G63C | ≤ 0.5 |
| C4G U16G | 0.831 |
| C4G U16G A20C A21G C30U | ≤ 0.5 |
| C4G U16G C30U C34A U53G | ≤ 0.5 |
| C4G U16G C30U C34A U53G U59C A70C | ≤ 0.5 |
| C4G U16G U19C A21C C49U G50A | 0.621 |
| C4G U19A A37U A42G | 0.55 |
| C4G U19A A37U A42G A65C G67A | ≤ 0.5 |
| C4G U19A C27A G58C C61A A69U | ≤ 0.5 |
| C4G U19A C29G G41A C46U U54C C60A | 0.737 |
| C4G U19A C31G | ≤ 0.5 |
| C4G U19A C46U A70U | ≤ 0.5 |
| C4G U19A G44C | 0.535 |
| C4G U19C | 0.99 |
| C4G U19C A43G A45C C46U | ≤ 0.5 |
| C4G U19C C22G G50A A57C | ≤ 0.5 |
| C4G U19C C62U | 0.799 |
| C4G U19C G48C A69C | 0.602 |
| C4G U19C G51A A65G | ≤ 0.5 |
| C4G U19C U47A C49U G68C | ≤ 0.5 |

| Variant | yeast fitness |
| --- | --- |
| C4G U26A A43U C46G | 0.593 |
| C4G U26A C27U A42C G51A A65U | ≤ 0.5 |
| C4G U26A C30U | ≤ 0.5 |
| C4G U26C C46U | 0.702 |
| C4G U26C G50A | ≤ 0.5 |
| C4G U26G G39C G48A | 0.611 |
| C4G U28A A40C G50A | ≤ 0.5 |
| C4G U28A C31G | ≤ 0.5 |
| C4G U28A C33G | ≤ 0.5 |
| C4G U28A G39A | ≤ 0.5 |
| C4G U28C | 0.77 |
| C4G U28C A69U | 0.568 |
| C4G U28C C55U | ≤ 0.5 |
| C4G U28C G56U U59A | 0.606 |
| C4G U28G C30A A42G A43C C61G | ≤ 0.5 |
| C4G U28G C30A A43C C61G | 0.571 |
| C4G U28G C30A A43C C61G A65G | ≤ 0.5 |
| C4G U32A C34G G41C | ≤ 0.5 |
| C4G U32A C34G G41C C49G | ≤ 0.5 |
| C4G U32A G38C | ≤ 0.5 |
| C4G U32C G63C | 0.605 |
| C4G U32G | 0.628 |
| C4G U32G A69C | ≤ 0.5 |
